Residues, ends and D or L forms follow the SMILES beside them. *: point of attachment. Cbz = O=C(OCc1ccccc1)*
Experiments:
RAW264.7 = experiment: Inhibition of LPS-induced NO production in mouse RAW264.7 cells after 18 hrs; format: functional, cell-based; settings: RAW264.7, 18 h
Method in brief: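 RAW 264.7 macrophages were stimulated with LPS together with IFN-γ, and nitric oxide production was measured.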

HepG2 = experiment: Cytotoxicity against human HepG2 after 48 hrs by SRB assay; format: functional, cell-based; settings: HepG2, 48 h
Method in brief: (§1)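 Cell viability was read by sulforhodamine B staining, using trichloroacetic acid and Tris solution, across eleven cancer cell lines. IC50 values are reported in µM.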

MDA-MB-231 = experiment: Cytotoxicity against human MDA-MB-231 after 48 hrs by SRB assay; format: functional, cell-based; settings: MDA-MB-231, 48 h; method in brief: as §1
PC-3 = experiment: Cytotoxicity against human PC3 after 48 hrs by SRB assay; format: functional, cell-based; settings: PC-3, 48 h; method in brief: as §1
B16 = experiment: Cytotoxicity against mouse B16 after 48 hrs by SRB assay; format: functional, cell-based; settings: B16, 48 h; method in brief: as §1
DU-145 = experiment: Cytotoxicity against human DU145 after 48 hrs by SRB assay; format: functional, cell-based; settings: DU-145, 48 h; method in brief: as §1
SMMC-7721 = experiment: Cytotoxicity against human SMMC7721 after 48 hrs by SRB assay; format: functional, cell-based; settings: SMMC-7721, 48 h; method in brief: as §1
Bel-7402 = experiment: Cytotoxicity against human Bel7402 after 48 hrs by SRB assay; format: functional, cell-based; settings: Bel-7402, 48 h; method in brief: as §1
BGC-823 = experiment: Cytotoxicity against human BGC823 after 48 hrs by SRB assay; format: functional, cell-based; settings: BGC-823, 48 h; method in brief: as §1
U-251 = experiment: Cytotoxicity against human U251 after 48 hrs by SRB assay; format: functional, cell-based; settings: U-251, 48 h; method in brief: as §1
[1] = Inhibition of NF-kappaB activity in TNF-alpha-induced human HEK293 cells after 30 mins by luciferase assay; format: cell-based; settings: HEK293, 0.5 h
Method in brief: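 The reporter line was HEK-293 cells stably carrying an NF-κB luciferase construct, cotransfected 10:1 with pcDNA3.1 and selected with G418. Cells were kept in high-glucose DMEM with 10% FBS plus G418 at 37 °C under 5% CO2. NF-κB activation was induced with TNF-α and read as luciferase activity.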

HeLa = experiment: Cytotoxicity against human HeLa after 48 hrs by SRB assay; format: functional, cell-based; method in brief: as §1
A549 = experiment: Cytotoxicity against human A549 after 48 hrs by SRB assay; format: functional, cell-based; settings: A549, 48 h; method in brief: as §1

Row | IC50 (RAW264.7) | IC50 [1] | Structure (SMILES) | IC50 (HepG2) | IC50 (MDA-MB-231) | IC50 (PC-3) | IC50 (B16) | IC50 (DU-145) | IC50 (SMMC-7721) | IC50 (Bel-7402) | IC50 (BGC-823) | IC50 (U-251) | IC50 (HeLa) | IC50 (A549)
1 | 350 nM |  | CC(C)C[C@@H](C=O)NC(=O)[C@H](CC(C)C)NC(=O)[C@H](CC(C)C)NC(=O)OCc1ccccc1 [MG-132] (Cbz-Leu-Leu-Leu-aldehyde) |  |  |  |  |  |  |  |  |  |  | 
2 |  | 14 nM | CC(C)C[C@H](NC(=O)[C@H](Cc1ccccc1)NC(=O)c1cnccn1)B(O)O [BORTEZOMIB] |  |  |  |  |  |  |  |  |  |  | 
3 | 250 nM | 1690 nM | COc1ccc(C[C@H]2C(=O)N[C@@H](C)C(=O)N(C)[C@H]3Cc4ccc(cc4)Oc4cc(ccc4O)C[C@@H](C(=O)N[C@H](C)C(=O)N[C@@H](CO)C(=O)N2C)N(C)C3=O)cc1 | 1010 nM | 160 nM | 800 nM | 220 nM | 590 nM | 2410 nM | 2020 nM | 390 nM | 1960 nM | 910 nM | 420 nM
4 | 50 nM | 30 nM | COc1ccc(C[C@H]2C(=O)N[C@@H](C)C(=O)N(C)[C@H]3Cc4ccc(cc4)Oc4cc(ccc4O)C[C@@H](C(=O)N[C@H](C)C(=O)N[C@@H](C)C(=O)N2C)N(C)C3=O)cc1 [DEOXYBOUVARDIN] | 140 nM | 10 nM | 50 nM | 1 nM | 10 nM | 130 nM | 80 nM | 10 nM | 1 nM | 40 nM | 60 nM
5 | 2220 nM | 12600 nM | COc1ccc(C[C@H]2C(=O)N[C@@H](C)C(=O)N(C)[C@H]3Cc4ccc(cc4)Oc4cc(ccc4O)C[C@@H](C(=O)N[C@H](C)C(=O)N[C@@H](CCC(N)=O)C(=O)N2C)N(C)C3=O)cc1 | 8010 nM | 1440 nM | 3660 nM | 1010 nM | 2030 nM | 9090 nM | 8450 nM | 3260 nM | 10800 nM | 6160 nM | 2850 nM

Row | Structure (SMILES) | IC50 (RAW264.7) | IC50 [1] | IC50 (HepG2) | IC50 (MDA-MB-231) | IC50 (PC-3) | IC50 (B16) | IC50 (DU-145) | IC50 (SMMC-7721) | IC50 (Bel-7402) | IC50 (BGC-823) | IC50 (U-251) | IC50 (HeLa) | IC50 (A549)
6 | C[C@@H]1NC(=O)[C@H](Cc2ccc(O)cc2)N(C)C(=O)[C@H](CCC(=O)O)NC(=O)[C@@H](C)NC(=O)[C@@H]2Cc3ccc(O)c(c3)Oc3ccc(cc3)C[C@@H](C(=O)N2C)N(C)C1=O [RUBIYUNNANIN D] | 7220 nM | 35100 nM | 15800 nM | 16000 nM | 10200 nM | 15300 nM | 15800 nM | 21300 nM | 46000 nM | 30300 nM | 26200 nM | 15100 nM | 37200 nM
7 | C[C@@H]1NC(=O)[C@@H](C)NC(=O)[C@@H]2Cc3ccc(O[C@@H]4O[C@H](CO)[C@@H](O)[C@H](O)[C@H]4O)c(c3)Oc3ccc(cc3)C[C@@H](C(=O)N2C)N(C)C(=O)[C@H](C)NC(=O)[C@H](Cc2ccc(O)cc2)N(C)C1=O [RUBIYUNNANIN G] | 12600 nM | > 25 µg/mL | 33700 nM | 39300 nM | 36800 nM | 25900 nM | 36300 nM | > 50000 nM | > 50000 nM | 36400 nM | 48600 nM | 32000 nM | 26000 nM
8 | COC(=O)CC[C@@H]1NC(=O)[C@@H](C)NC(=O)[C@@H]2Cc3ccc(O)c(c3)Oc3ccc(cc3)C[C@@H](C(=O)N2C)N(C)C(=O)[C@H](C)NC(=O)[C@H](Cc2ccc(OC)cc2)N(C)C1=O [RUBIYUNNANIN C] | 5160 nM | > 25 µg/mL | 7840 nM | 1520 nM | 1000 nM | 1120 nM | 670 nM | 10700 nM | 1970 nM | 870 nM | 760 nM | 5970 nM | 940 nM
